Bioassay records from PubChem BioAssay.
MrgX1 agonist = human MrgX1 receptor agonism, primary screen; MrgX1-HEK293 cells, Fluo-4 calcium fluorescence, agonist mode; stronger effect = higher value; B-score at 10 µM; 310,000 compounds, 0.44% hits;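 active means calcium response B-score plate-corrected fluorescence ratio at least 3 library SD, with starting fluorescence B-score inside 5 SD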
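Material – MrgX1-expressing HEK293 cells · Input – 15,000 cells seeded per well · Dosing – compound as first of three additions · Times – overnight seeding, then 1 h dark dye loading · Measured by – kinetic Fluo-4 NW fluorescence of intracellular calcium · Read-out – B-scored fluorescence response ratio · Benchmarks – positive and negative control wells on each plate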
RGS4 act = RGS4 potentiation or activation; 310,000 compounds, 0.92% hits; HEK293 M3R/inducible RGS4, carbachol calcium flux Fluo4; stronger effect = lower value; B-score at 10 µM;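 active means B-score of the integrated calcium signal more than 4 SD below the library mean, with starting fluorescence not abnormally high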;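 further: negative B-score means reduced calcium response which marks RGS4 activation or potentiation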
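Detection: kinetic calcium fluorescence imaging with Fluo4-AM dye, 2 µM / Material: HEK293 cells with stable M3R and inducible RGS4 / Schedule: recording 10 s baseline at 1 Hz, 100 s post-agonist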
MrgX1 antag = blocks BAM8-22 activation of human MrgX1 receptor | Q96LB2 | MRGX1-HEK293 calcium flux, Fluo-4, BAM8-22 antagonism; stronger effect = lower value | B-score at 10 µM | 310,000 compounds, 1.3% hits | AID 588676;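 active means calcium-response B-score plate-corrected more than 3 library SD below zero, starting fluorescence within 5 deviations, no agonist response on first addition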;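 further: peak minus trough fluorescence over baseline after final BAM8-22 challenge near maximal dose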
MrgX1 PAM = allosterically activates human MrgX1 receptor signaling; 310,000 compounds, 0.63% hits; AID 588675; B-score at 10 µM; MrgX1-HEK293, Fluo-4 calcium flux, FDSS; stronger effect = higher value; Q96LB2;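 active means plate-corrected calcium response at least 3 library SD above typical, normal starting fluorescence, not activating the receptor alone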;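 further: compound read alongside a low EC10 to EC30 dose of BAM8-22 agonist; peak minus trough fluorescence over baseline measured at the second addition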
RGS4 inh = human RGS4 inhibition; P49798; HEK293 M3R/RGS4 inducible, Fluo-4 calcium flux; stronger effect = higher value; triggered by carbachol at its EC20; B-score at 10 µM; 310,000 compounds, 0.45% hits; AID 463165;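 active means B-score, a plate-corrected calcium signal, over three deviations above library mean, with baseline fluorescence within five deviations of library mean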;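 further: RGS4 expression induced by doxycycline in cells with stable M3 receptor; B-score is computed from the integrated fluorescence ratio over baseline after carbachol; higher B-score means a larger calcium signal and so more RGS4 inhibition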
Target sequence (P49798 whole entry, looked up): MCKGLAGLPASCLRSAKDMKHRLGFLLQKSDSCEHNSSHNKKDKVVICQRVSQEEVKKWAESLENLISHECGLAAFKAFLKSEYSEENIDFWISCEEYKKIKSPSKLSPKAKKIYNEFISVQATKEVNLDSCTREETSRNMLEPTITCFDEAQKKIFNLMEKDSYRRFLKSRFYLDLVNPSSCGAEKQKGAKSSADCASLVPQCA
An asterisk follows results filed as active; i = inactive; nt = not tested or not shown. A selection: hits, their analogues and other compounds. The true share with any hit is near 3.5%.

SMILES | MrgX1 agonist | RGS4 act | MrgX1 antag | MrgX1 PAM | RGS4 inh
Cc1noc(C)c1COC(=O)c1cccc(S(=O)(=O)N2c3ccccc3CC2C)c1 (stereo unspecified) | i | -7.4* | i | i | i
CC(/C=N/n1c(-c2ccco2)n[nH]c1=S)=C\c1ccco1 | i | i | -5.9* | i | i
O=C(CCc1nc2sc3c(c2c(=O)[nH]1)CCCC3)N1CCN(c2ccccc2)CC1 | i | i | -7.2* | i | i
c1ccc(C2OC3c4cccc5cccc(c45)C3N2c2ccccc2)cc1 (stereo unspecified) | 34* | i | i | i | i
CCOC(=O)c1sc(N/N=C/c2ccccc2)nc1C | i | i | i | i | i
COc1cc(/C=C2/SC(=S)N(CC3CCCO3)C2=O)ccc1O (stereo unspecified) | i | i | -8.6* | i | i
CC(=O)Nc1ccc2c(CSc3nnc(N)s3)cc(=O)oc2c1 | i | i | i | i | i
O=C1CCCC/C1=C\Nc1ccc(S(=O)(=O)Nc2cnc3ccccc3n2)cc1 | i | i | i | i | i
COc1ccc(NC(=O)c2cc(=O)[nH]c(=O)[nH]2)cc1S(=O)(=O)Nc1ccccc1Cl | i | i | i | i | i
CCC1=NN(C(=O)c2cccc([N+](=O)[O-])c2)C(O)(c2ccc(C)cc2)C1 (stereo unspecified) | i | i | i | i | i
CCCCn1c(N)c(N(CCC(C)C)C(=O)c2ccc3c(c2)OCO3)c(=O)[nH]c1=O | i | i | -5.7* | i | i
CCOc1cc2[nH]c(=O)n(CCCC(=O)NCc3ccco3)c(=O)c2cc1OCC | i | i | i | i | i
CC(OC(=O)c1ccc2c(c1)S(=O)(=O)c1ccccc1C2=O)C(N)=O (stereo unspecified) | i | i | i | i | i
CCCCCCNC(=O)CCCCCNS(=O)(=O)c1ccc(OC)cc1 | i | i | i | i | i
Cc1cc(C)c(C)c(C(=O)COC(=O)CNC(=O)CNC(=O)c2ccco2)c1C | i | i | i | i | i
Oc1cccc2ccc(Nc3ccccn3)nc12 | i | i | -7.4* | i | i
O=C(COc1ccccc1)N(Cc1nnc(-c2ccccc2Cl)o1)C1CC1 | i | i | i | i | i
COc1ccc(/C=C/C(O)=C2/C(=O)N(C)C3(C)CC2c2ccccc2O3)cc1 (stereo unspecified) | i | i | i | i | i
OC(CNC1CCCCC1)COCCOc1ccc(Br)cc1 (stereo unspecified) | i | i | -9.2* | i | i
COc1cccc(CNc2ccc3[nH]c(=O)[nH]c3c2)c1OCc1ccccc1F | i | i | i | i | i
Cc1cnc(CN(C)C(=O)c2ccc3oc(Cc4ccc(Cl)cc4)nc3c2)[nH]1 | i | -7.2* | i | i | i
CC(=O)Cn1ncc(Br)c(Br)c1=O | nt | i | nt | nt | i
Cc1cccc(-c2noc(Cc3ccccc3)n2)c1 | i | i | -8.2* | i | i
CCc1ccc(Nc2n[n+](-c3ccccc3)c(-c3ccc(N(CC)CC)cc3)s2)cc1 | 45* | i | i | i | i
Cn1cccc1/C=N\NC(=O)C1COc2ccc(C(C)(C)C)cc2O1 (stereo unspecified) | i | i | i | 8.1* | i
SMILES | MrgX1 agonist | RGS4 act | MrgX1 antag | MrgX1 PAM | RGS4 inh
Cc1cc(C)c[n+](CC(=O)c2c(C)cc(C)c([N+](=O)[O-])c2C)c1 | i | i | i | i | i
FC(F)(F)c1cccc(NC(=S)Nc2ccc(Cl)c(Cl)c2)c1 | i | i | -8.4* | i | i
COc1ccc(C(C[N+](=O)[O-])c2c(C)cc3ccccn23)cc1 (stereo unspecified) | i | i | i | i | i
C[N+]1(CC(O)c2ccccc2)CCCCCC1 (stereo unspecified) | i | i | i | i | i
CCc1noc(C)c1C(=O)OC(C)C(=O)Nc1cc([N+](=O)[O-])ccc1OC (stereo unspecified) | i | i | i | i | i
COc1cc(NC(=O)c2ccccc2-c2ccccc2)cc(OC)c1OC | i | i | i | i | i
